In ChEMBL document CHEMBL3124843, “Synthesis, cytostatic, antimicrobial, and anti-HCV activity of 6-substituted 7-(het)aryl-7-deazapurine ribonucleosides” (J Med Chem, 2014):
Calls of active or inactive are those of the source. The rule behind the calls is not given here.

Assays:
Candida tropicalis = assay: Antifungal activity against Candida tropicalis after 48 hrs; assay type: functional, organism-based
Pseudomonas aeruginosa [1] = assay: Antibacterial activity against Pseudomonas aeruginosa CCM 3955 after 24 hrs; assay type: functional, organism-based
Staphylococcus aureus [2] = assay: Antibacterial activity against methicillin-resistant Staphylococcus aureus MRSA 4591 after 24 hrs; assay type: functional, organism-based
Escherichia coli [3] = assay: Antibacterial activity against multi-resistant Escherichia coli C/16702 after 24 hrs; assay type: functional, organism-based
MRC5 = assay: Cytostatic activity against human MRC5 cells after 72 hrs by MTT assay; assay type: ADME, cell-based; settings: MRC5, 72 h
Procedure, shortened: (§1)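 IC50 is the concentration that cuts cell growth by 50%, read by quantitative metabolic MTT staining after a 3-day treatment. The resistant sublines were made by raising the concentration of the cytotoxic drug step by step. CEM-DNR-bulk (daunorubicin-selected) stably overexpresses mrp-1. K562-TAX (paclitaxel-selected) expresses only mdr-1. HCT116p53−/− carries null p53 alleles. BJ and MRC-5 are nonmalignant fibroblasts.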

[4] = Antiproliferative activity against human HeLaS3 cells after 72 hrs by XTT assay; assay type: functional, cell-based; settings: HeLa S3, 72 h
Procedure, shortened: (§2)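 Antiproliferative test on HL-60 promyelocytic leukemia and HeLa S3 cervical carcinoma cells growing in liquid suspension.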

Hepatitis C virus [5] = assay: Antiviral activity against Hepatitis C virus subtype 1b infected in human HuH7 cells; assay type: functional, organism-based, Hepacivirus hominis; settings: genotype 1b, Huh-7
A549 = assay: Cytostatic activity against human A549 cells after 72 hrs by MTT assay; assay type: functional, cell-based; settings: A549, 72 h; procedure, shortened: as §1
[6] = Cytotoxicity against human HuH7 cells infected with Hepatitis C virus subtype 2a; assay type: cell-based, Huh-7
Pichia kudriavzevii = assay: Antifungal activity against Candida crusei after 48 hrs; assay type: functional, organism-based
Staphylococcus aureus [7] = assay: Antibacterial activity against Staphylococcus aureus CCM 3953 after 24 hrs; assay type: functional, organism-based
Escherichia coli [8] = assay: Antibacterial activity against Escherichia coli CCM 3954 after 24 hrs; assay type: functional, organism-based
K562 [9] = assay: Cytostatic activity against human K562 cells after 72 hrs by MTT assay; assay type: functional, cell-based; settings: K562, 72 h; procedure, shortened: as §1
HL-60 = assay: Antiproliferative activity against human HL60 cells after 72 hrs by XTT assay; assay type: functional, cell-based; settings: HL-60, 72 h; procedure, shortened: as §2
HCT-116 [10] = assay: Cytostatic activity against p53-deficient human HCT116 cells after 72 hrs by MTT assay; assay type: functional, cell-based; settings: HCT-116, 72 h; procedure, shortened: as §1
[11] = Cytotoxicity against human HuH7 cells infected with Hepatitis C virus subtype 1b; assay type: cell-based, Huh-7
HepG2 = assay: Antiproliferative activity against human HepG2 cells after 72 hrs by XTT assay; assay type: functional, cell-based; settings: HepG2, 72 h
[12] = tested on: Staphylococcus haemolyticus; assay: Antibacterial activity against methicillin-resistant Staphylococcus haemolyticus A/16568 after 24 hrs; assay type: functional, organism-based
CCRF-CEM = assay: Cytostatic activity against human CCRF-CEM cells after 72 hrs by MTT assay; assay type: functional, cell-based; procedure, shortened: as §1
Hepatitis C virus [13] = assay: Antiviral activity against Hepatitis C virus subtype 2a infected in human HuH7 cells; assay type: functional, organism-based, Hepacivirus hominis; settings: genotype 2a, Huh-7
K562 [14] = assay: Cytostatic activity against paclitaxel-resistant human K562 cells after 72 hrs by MTT assay; assay type: functional, cell-based; settings: K562, 72 h; procedure, shortened: as §1
Pseudomonas aeruginosa [15] = assay: Antibacterial activity against multi-resistant Pseudomonas aeruginosa A/16575 after 24 hrs; assay type: functional, organism-based
Enterococcus faecalis = assay: Antibacterial activity against Enterococcus faecalis CCM 4224 after 24 hrs; assay type: functional, organism-based
Candida parapsilosis = assay: Antifungal activity against Candida parapsilosis after 48 hrs; assay type: functional, organism-based
[16] = Cytostatic activity against human CEM-DNR-bulk cells after 72 hrs by MTT assay; assay type: functional, cell-based; procedure, shortened: as §1
Candida albicans = assay: Antifungal activity against Candida albicans after 48 hrs; assay type: functional, organism-based
HCT-116 [17] = assay: Cytostatic activity against human HCT116 cells after 72 hrs by MTT assay; assay type: functional, cell-based; settings: HCT-116, 72 h; procedure, shortened: as §1
BJ = assay: Cytostatic activity against human BJ cells after 72 hrs by MTT assay; assay type: ADME, cell-based; procedure, shortened: as §1

COc1ncnc2c1c(-c1ccccc1)cn2[C@@H]1O[C@H](CO)[C@@H](O)[C@H]1O
Activity (Candida tropicalis): inactive
Activity (Pseudomonas aeruginosa [1]): inactive
Activity (Staphylococcus aureus [2]): inactive
Activity (Escherichia coli [3]): inactive
IC50 (MRC5): > 100 µM
IC50 [4]: > 20 µM
EC50 (Hepatitis C virus [5]): 21 µM
IC50 (A549): > 20 µM
CC50 [6]: > 44 µM
Activity (Pichia kudriavzevii): inactive
Activity (Staphylococcus aureus [7]): inactive
Activity (Escherichia coli [8]): inactive
IC50 (K562 [9]): > 20 µM
IC50 (HL-60): > 20 µM
IC50 (HCT-116 [10]): > 20 µM
CC50 [11]: > 44 µM
IC50 (HepG2): > 20 µM
Activity [12]: inactive
IC50 (CCRF-CEM): > 20 µM
EC50 (Hepatitis C virus [13]): > 44 µM
IC50 (K562 [14]): > 20 µM
Activity (Pseudomonas aeruginosa [15]): inactive
Activity (Enterococcus faecalis): inactive
Activity (Candida parapsilosis): inactive
IC50 [16]: > 20 µM
Activity (Candida albicans): inactive
IC50 (HCT-116 [17]): > 20 µM
IC50 (BJ): > 100 µM

CN(C)c1ncnc2c1c(-c1cc3ccccc3o1)cn2[C@@H]1O[C@H](CO)[C@@H](O)[C@H]1O
Activity (Candida tropicalis): inactive
Activity (Pseudomonas aeruginosa [1]): inactive
Activity (Staphylococcus aureus [2]): inactive
Activity (Escherichia coli [3]): inactive
IC50 (MRC5): > 100 µM
IC50 [4]: > 20 µM
EC50 (Hepatitis C virus [5]): 19.2 µM
IC50 (A549): > 20 µM
CC50 [6]: > 44 µM
Activity (Pichia kudriavzevii): inactive
Activity (Staphylococcus aureus [7]): inactive
Activity (Escherichia coli [8]): inactive
IC50 (K562 [9]): > 20 µM
IC50 (HL-60): > 20 µM
IC50 (HCT-116 [10]): > 20 µM
CC50 [11]: > 44 µM
IC50 (HepG2): > 20 µM
Activity [12]: inactive
IC50 (CCRF-CEM): > 20 µM
EC50 (Hepatitis C virus [13]): > 44 µM
IC50 (K562 [14]): > 20 µM
Activity (Pseudomonas aeruginosa [15]): inactive
Activity (Enterococcus faecalis): inactive
Activity (Candida parapsilosis): inactive
IC50 [16]: > 20 µM
Activity (Candida albicans): inactive
IC50 (HCT-116 [17]): > 20 µM
IC50 (BJ): > 100 µM

CSc1ncnc2c1c(-c1ccsc1)cn2[C@@H]1O[C@H](CO)[C@@H](O)[C@H]1O
Activity (Candida tropicalis): inactive
Activity (Pseudomonas aeruginosa [1]): inactive
Activity (Staphylococcus aureus [2]): inactive
Activity (Escherichia coli [3]): inactive
IC50 (MRC5): > 100 µM
IC50 [4]: > 20 µM
EC50 (Hepatitis C virus [5]): 10.9 µM
IC50 (A549): > 20 µM
CC50 [6]: > 44 µM
Activity (Pichia kudriavzevii): inactive
Activity (Staphylococcus aureus [7]): inactive
Activity (Escherichia coli [8]): inactive
IC50 (K562 [9]): 0.45 µM
IC50 (HL-60): 4.59 µM
IC50 (HCT-116 [10]): > 20 µM
CC50 [11]: > 44 µM
IC50 (HepG2): > 15 µM
Activity [12]: inactive
IC50 (CCRF-CEM): > 20 µM
EC50 (Hepatitis C virus [13]): > 44 µM
IC50 (K562 [14]): > 20 µM
Activity (Pseudomonas aeruginosa [15]): inactive
Activity (Enterococcus faecalis): inactive
Activity (Candida parapsilosis): inactive
IC50 [16]: > 20 µM
Activity (Candida albicans): inactive
IC50 (HCT-116 [17]): > 20 µM
IC50 (BJ): 95.8 µM

Cc1nc(N)c2c(-c3cccs3)cn([C@@H]3O[C@H](CO)[C@@H](O)[C@H]3O)c2n1
Activity (Candida tropicalis): inactive
Activity (Pseudomonas aeruginosa [1]): inactive
Activity (Staphylococcus aureus [2]): inactive
Activity (Escherichia coli [3]): inactive
IC50 (MRC5): > 100 µM
IC50 [4]: > 20 µM
EC50 (Hepatitis C virus [5]): > 44 µM
IC50 (A549): > 20 µM
CC50 [6]: > 44 µM
Activity (Pichia kudriavzevii): inactive
Activity (Staphylococcus aureus [7]): inactive
Activity (Escherichia coli [8]): inactive
IC50 (K562 [9]): > 20 µM
IC50 (HL-60): > 20 µM
IC50 (HCT-116 [10]): > 20 µM
CC50 [11]: > 44 µM
IC50 (HepG2): > 20 µM
Activity [12]: inactive
IC50 (CCRF-CEM): > 20 µM
EC50 (Hepatitis C virus [13]): > 44 µM
IC50 (K562 [14]): > 20 µM
Activity (Pseudomonas aeruginosa [15]): inactive
Activity (Enterococcus faecalis): inactive
Activity (Candida parapsilosis): inactive
IC50 [16]: > 20 µM
Activity (Candida albicans): inactive
IC50 (HCT-116 [17]): > 20 µM
IC50 (BJ): > 100 µM

CNc1ncnc2c1c(-c1cccs1)cn2[C@@H]1O[C@H](CO)[C@@H](O)[C@H]1O
Activity (Candida tropicalis): inactive
Activity (Pseudomonas aeruginosa [1]): inactive
Activity (Staphylococcus aureus [2]): inactive
Activity (Escherichia coli [3]): inactive
IC50 (MRC5): > 100 µM
IC50 [4]: > 20 µM
EC50 (Hepatitis C virus [5]): > 44 µM
IC50 (A549): > 20 µM
CC50 [6]: > 44 µM
Activity (Pichia kudriavzevii): inactive
Activity (Staphylococcus aureus [7]): inactive
Activity (Escherichia coli [8]): inactive
IC50 (K562 [9]): > 20 µM
IC50 (HL-60): > 20 µM
IC50 (HCT-116 [10]): > 20 µM
CC50 [11]: > 44 µM
IC50 (HepG2): > 20 µM
Activity [12]: inactive
IC50 (CCRF-CEM): > 20 µM
EC50 (Hepatitis C virus [13]): > 44 µM
IC50 (K562 [14]): > 20 µM
Activity (Pseudomonas aeruginosa [15]): inactive
Activity (Enterococcus faecalis): inactive
Activity (Candida parapsilosis): inactive
IC50 [16]: > 20 µM
Activity (Candida albicans): inactive
IC50 (HCT-116 [17]): > 20 µM
IC50 (BJ): > 100 µM

CN(C)c1ncnc2c1c(-c1cccs1)cn2[C@@H]1O[C@H](CO)[C@@H](O)[C@H]1O
Activity (Candida tropicalis): inactive
Activity (Pseudomonas aeruginosa [1]): inactive
Activity (Staphylococcus aureus [2]): inactive
Activity (Escherichia coli [3]): inactive
IC50 (MRC5): > 100 µM
IC50 [4]: > 20 µM
EC50 (Hepatitis C virus [5]): 16.8 µM
IC50 (A549): > 20 µM
CC50 [6]: > 44 µM
Activity (Pichia kudriavzevii): inactive
Activity (Staphylococcus aureus [7]): inactive
Activity (Escherichia coli [8]): inactive
IC50 (K562 [9]): > 20 µM
IC50 (HL-60): 11.8 µM
IC50 (HCT-116 [10]): > 20 µM
CC50 [11]: > 44 µM
IC50 (HepG2): > 20 µM
Activity [12]: inactive
IC50 (CCRF-CEM): > 20 µM
EC50 (Hepatitis C virus [13]): > 44 µM
IC50 (K562 [14]): > 20 µM
Activity (Pseudomonas aeruginosa [15]): inactive
Activity (Enterococcus faecalis): inactive
Activity (Candida parapsilosis): inactive
IC50 [16]: > 20 µM
Activity (Candida albicans): inactive
IC50 (HCT-116 [17]): > 20 µM
IC50 (BJ): > 100 µM
